Records with an inconclusive call do not appear.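 The calls were made as follows, unless noted: active = viability at or below 27.92% in each of two runs, the all-compound median minus 4 SD; inconclusive = no clear call, values can overlap the other calls; inactive = the rest.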
Key:
[1] = S. cerevisiae growth inhibition in permissive medium (OD615), pilot counter-assay for S. cerevisiae lifespan shortening project, permissive growth control (AID 705;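 active = growth inhibition above 25% in both replicates, a cutoff set 3 SD above the mean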); conditions: OD615, 24 h, at 10 µM, stronger effect = higher value
Procedure, shortened: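 System: Engineered DeaD yeast | Buffer or medium: SC raffinose/galactose permissive medium | Incubation: Cells pre-grown 4 h, then 24 h compound exposure, 30 °C humidified | Measured by: Absorbance (optical density) at 615 nm | Read-out: Reduction in yeast growth (OD615)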

[2] = S. cerevisiae growth inhibition in restrictive medium, OD615, pilot screen, restrictive growth control, yeast lifespan reduction project (AID 706;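 active = growth inhibition above a set limit, 3 SD over mean compound inhibition, in both replicates, cut at about 43% in these data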;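 also: modified DeaD lifespan yeast strain shifted to restrictive glucose medium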); conditions: OD615, 48 h, at 10 µM, stronger effect = higher value
Procedure, shortened: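 Material: modified S. cerevisiae; Medium: glucose-based CSMM-D restrictive medium; Compound dosing: one concentration, 10 µM final, 0.25% DMSO; Incubation: 48 h compound exposure at 30 °C; Measured by: OD615.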

[3] = doxorubicin toxicity protection in MRP-1 cells – H69AR cells, CellTiter-Glo, duplicate, MRP-1 activator project, pilot screen (AID 807;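 active = viability increase at or above a cutoff of the median across tested compounds plus 3 SD, cut at about 8.5% in these data, passing the limit was not always enough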;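 also: compound pretreatment 18-22 h then 72 h combined with doxorubicin; 0% = doxorubicin alone and 100% = vehicle without doxorubicin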); conditions: H69AR viability with doxorubicin, CellTiter-Glo luminescence; at 10 µM; stronger effect = higher value
[4] = viability of HCT116 without oncogenic beta-catenin – human colon tumor cells, pilot screen (AID 823;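 active = cell viability at or below a set limit in both duplicate runs, the limit being the all-compound median minus 4 SD, cut at about 23% in these data, passing the limit was not always enough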;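 also: 0% = wells killed by 20 µM Hyamine and 100% = untreated DMSO cell wells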); conditions: HCT116 beta-catenin knockout viability, CellTiter-Glo, 60 h; at 10 µM; stronger effect = lower value
[5] = viability of PTEN-null HCT116 cells – cell-based, HCT116 clonal line, CellTiter-Glo, pilot screen (AID 824); conditions: HCT116 PTEN-deleted viability, 60 h, at 10 µM, stronger effect = lower value;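 also: 0% = 20 µM Hyamine control and 100% = vehicle cell control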
[6] = RAM pathway blockade in budding yeast – dse1pr::URA3 reporter, 5-FOA selection, pilot screen (AID 869;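 active = inhibition over a set limit, the all-compound mean plus 3 SD, in both replicate runs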;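 also: 0% = DMSO wells with no growth and 100% = 10 µM 1-NA-PP1 with full growth; RAM network block rescues cells from 5-FOA so hits raise OD615 growth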); conditions: S. cerevisiae dse1pr::URA3 5-FOA growth, OD615, 2 d; at 10 µM; stronger effect = higher value; strain carries analog-sensitive mutant Cbk1 kinase
[7] = RAM signaling pathway blockade in yeast – S. cerevisiae, Pdr1DBD-CYC8 efflux-inhibited sensitized strain, primary screen (AID 1298;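 active = RAM network inhibition above 8.4% in each of two replicates, 3 SD over the compound average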;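 also: 0% = DMSO untreated cells without growth and 100% = 10 µM 1-NA-PP1 full growth; higher means more yeast growth rescued from 5-FOA killing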); conditions: S. cerevisiae cbk1-as DSE1-URA3 strain, 5-FOA growth OD615, 2 d; at 50 µM; stronger effect = higher value

O=C(CSc1nc2c(c(=O)n1-c1ccc(F)cc1)SCC2)NCc1ccco1
inactive: growth inhibition [1] 8.53% | growth inhibition [2] 14.1% | viability increase [3] -2.1% | viability [4] 102% | viability [5] 103% | inhibition [6] 1.21% | RAM network inhibition [7] 7.3%

O=C(O)CC(CNS(=O)(=O)c1ccccc1)c1ccccc1 (stereo unspecified)
inactive: growth inhibition [1] -1.83% | growth inhibition [2] 1.5% | viability increase [3] 0.76% | viability [4] 100% | viability [5] 98.6% | inhibition [6] 1.54% | RAM network inhibition [7] -0.36%

O=C1C(=C(O)c2ccccc2)C(=O)c2ccccc21
inactive: growth inhibition [1] -20.4% | growth inhibition [2] 2.15% | viability increase [3] -3.04% | viability [4] 107% | viability [5] 103% | inhibition [6] -0.26% | RAM network inhibition [7] -1.88%

COc1ccccc1N1CCN(C(=O)CCCn2c(=O)[nH]c3ccsc3c2=O)CC1
inactive: growth inhibition [1] 3.76% | growth inhibition [2] 7.54% | viability increase [3] -2.24% | viability [4] 98.6% | viability [5] 97.2% | inhibition [6] 0.74% | RAM network inhibition [7] -0.42%

O=C1C(Cl)=C(N2CCCCCC2)C(=O)N1c1ccccc1
inactive: growth inhibition [1] -12.4% | growth inhibition [2] -16.4% | viability increase [3] -0.88% | viability [4] 91.3% | viability [5] 93.2% | inhibition [6] 0.8% | RAM network inhibition [7] 3.09%

CCc1ccc(-n2c(O)cnc2Nc2nc(C)cc(C)n2)cc1
inactive: growth inhibition [1] -7.38% | growth inhibition [2] -12.2% | viability increase [3] 1.61% | viability [4] 103% | viability [5] 103% | inhibition [6] 0.325% | RAM network inhibition [7] 3.23%

COCCN1C(=O)c2oc3ccccc3c(=O)c2C1c1ccc(OC)c(OC)c1 (stereo unspecified)
inactive: growth inhibition [1] -24% | growth inhibition [2] -16.9% | viability increase [3] -1.75% | viability [4] 107% | viability [5] 95.1% | inhibition [6] 0.865% | RAM network inhibition [7] 4.46%

CCSc1nnc(Cc2cc(=O)[nH]c(=O)[nH]2)n1-c1ccc(F)cc1
inactive: growth inhibition [1] -5.83% | growth inhibition [2] -10.5% | viability increase [3] 0.38% | viability [4] 104% | viability [5] 100% | inhibition [6] 0.9% | RAM network inhibition [7] 1.04%

COc1ccc(OC)c2sc(NC(=O)c3ccc(S(=O)(=O)N(C)C)cc3)nc12
inactive: growth inhibition [1] -19.3% | growth inhibition [2] -17.2% | viability increase [3] -5.45% | viability [4] 72.9% | viability [5] 68.9% | inhibition [6] 3.56% | RAM network inhibition [7] 6.48%

O=C(Nc1nc2ccccc2s1)c1ccc(Cl)s1
inactive: growth inhibition [1] -14.7% | growth inhibition [2] -29.6% | viability increase [3] -3.11% | viability [4] 88.3% | viability [5] 77% | inhibition [6] 2.79% | RAM network inhibition [7] 1.32%

O=C(CCN1C(=O)c2ccccc2C1=O)N1CCN(Cc2ccc(Cl)cc2Cl)CC1
inactive: growth inhibition [1] -8.77% | growth inhibition [2] -18% | viability increase [3] 1.45% | viability [4] 98.3% | viability [5] 104% | inhibition [6] 1.12% | RAM network inhibition [7] 7.67%

CCOC(=O)Cc1cnc(NC(=O)c2ccccc2)s1
inactive: growth inhibition [1] 6.17% | growth inhibition [2] 5.05% | viability increase [3] -1.51% | viability [4] 92.3% | viability [5] 89.6% | inhibition [6] 0.365% | RAM network inhibition [7] 2.27%

CC(C)CCSc1nnc(Cn2c(=O)sc3ccccc32)n1C
inactive: growth inhibition [1] -10.3% | growth inhibition [2] 2.02% | viability increase [3] 0.27% | viability [4] 79.8% | viability [5] 83.5% | inhibition [6] 1.08% | RAM network inhibition [7] 4.4%

Cc1cc(Oc2ccccc2)nc2ccc(O)cc12
inactive: growth inhibition [1] -1.63% | growth inhibition [2] 3.26% | viability increase [3] -5.89% | viability [4] 89.9% | viability [5] 80.2% | inhibition [6] 1.14% | RAM network inhibition [7] -0.04%

O=S(=O)(NC1=NCCCCC1)c1cccs1
inactive: growth inhibition [1] -0.86% | growth inhibition [2] -16.7% | viability increase [3] -0.2% | viability [4] 100% | viability [5] 98.2% | inhibition [6] 0.765% | RAM network inhibition [7] 5.54%

O=C(Nc1nnc(C2CC2)s1)c1cc(-c2ccccc2)nn1-c1ccccc1
inactive: growth inhibition [1] 2.87% | growth inhibition [2] 30.2% | viability increase [3] -0.61% | viability [4] 76.6% | viability [5] 71.9% | inhibition [6] 2.71% | RAM network inhibition [7] 3.62%

Cc1ccc(N(C)C(=O)N2CCN(S(=O)(=O)c3ccc(C)cc3)CC2)cc1
inactive: growth inhibition [1] -1.22% | growth inhibition [2] -7.74% | viability increase [3] -1.03% | viability [4] 93.7% | viability [5] 96.6% | inhibition [6] 0.215% | RAM network inhibition [7] 6.2%

Cc1c(C(=O)O)oc2ccc(S(=O)(=O)N3CCCCC3C(=O)O)cc12 (stereo unspecified)
inactive: growth inhibition [1] 4.47% | growth inhibition [2] -3.15% | viability increase [3] -0.18% | viability [4] 97.1% | viability [5] 101% | inhibition [6] 1.12% | RAM network inhibition [7] 5.52%

Source: PubChem BioAssay
